Data set [1] concerns humans. The conditions noted are these: exposure levels capable of fully blocking the GIPR; cited from earlier work.
For data set [2], the system named is HFD-induced obese cynomolgus monkeys. The experiment in a line: Efficacy study in obese non-human primates. The data set is classed as in vivo, M. fascicularis. The conditions noted are these: 42-day daily SC treatment.
A short description of data set [3]: Pharmacokinetics in Göttingen minipigs. The conditions noted are these: female, minipig, plasma, sc, 3 nmol/kg. The data set is classed as in vivo. In outline:
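Two female Göttingen minipigs (30–35 kg) per test compound, each given a single SC dose of 3 nmol/kg (0.04 mL/kg) in the inguinal fold or behind the ear. Up to 10 blood samples were drawn via an ear-vein central venous catheter to 129 h into chilled EDTA tubes. Plasma (2000 RCF, 15 min, 4 °C) was frozen and assayed by LC-MS/MS. Half-life came from a one-phase exponential decay fit.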

As for `CC[C@H](C)[C@H](NC(=O)[C@H](CO)NC(=O)[C@H](Cc1ccc(O)cc1)NC(=O)[C@H](CC(=O)O)NC(=O)[C@H](CO)NC(=O)[C@@H](NC(=O)[C@H](Cc1ccccc1)NC(=O)[C@@H](NC(=O)CNC(=O)[C@@H](N)CCC(=O)O)[C@@H](C)O)[C@@H](C)CC)C(=O)N[C@@H](C)C(=O)N[C@@H](CCSC)C(=O)N[C@@H](CC(=O)O)C(=O)N[C@@H](CCCCN)C(=O)N[C@H](C(=O)N[C@@H](Cc1c[nH]cn1)C(=O)N[C@@H](CCC(N)=O)C(=O)N[C@@H](CCC(N)=O)C(=O)N[C@@H](CC(=O)O)C(=O)N[C@@H](Cc1ccccc1)C(=O)N[C@H](C(=O)N[C@@H](CC(N)=O)C(=O)N[C@@H](Cc1c[nH]c2ccccc12)C(=O)N[C@@H](CC(C)C)C(=O)N[C@@H](CC(C)C)C(=O)N[C@@H](C)C(=O)N[C@@H](CCC(N)=O)C(=O)N[C@@H](CCCCN)C(N)=O)C(C)C)[C@@H](C)CC` [GIP(3–30)NH2], in data set [1], the “nausea, comfort or other side effects” value is given as “no alterations in nausea, comfort, or any other side effects”.
In the case of `CCCCCCCCCCCCCCCC(=O)N[C@@H](CCC(=O)NCCCC[C@H](NC(=O)[C@H](C)NC(=O)[C@H](C)NC(=O)[C@H](CCC(N)=O)NC(=O)CNC(=O)[C@H](CCC(=O)O)NC(=O)[C@H](CC(C)C)NC(=O)[C@H](Cc1ccc(O)cc1)NC(=O)[C@H](CO)NC(=O)[C@H](CO)NC(=O)[C@@H](NC(=O)[C@H](CC(=O)O)NC(=O)[C@H](CO)NC(=O)[C@@H](NC(=O)[C@H](Cc1ccccc1)NC(=O)[C@@H](NC(=O)CNC(=O)[C@H](CCC(=O)O)NC(=O)[C@H](C)NC(=O)[C@@H](N)Cc1cnc[nH]1)[C@@H](C)O)[C@@H](C)O)C(C)C)C(=O)N[C@@H](CCC(=O)O)C(=O)N[C@@H](Cc1ccccc1)C(=O)N[C@H](C(=O)N[C@@H](C)C(=O)N[C@@H](Cc1c[nH]c2ccccc12)C(=O)N[C@@H](CC(C)C)C(=O)N[C@H](C(=O)N[C@@H](CCCNC(=N)N)C(=O)NCC(=O)N[C@@H](CCCNC(=N)N)C(=O)NCC(=O)O)C(C)C)[C@@H](C)CC)C(=O)O` [Liraglutide], in data set [2], the “tolerability / side effects” value is “one NHP in the liraglutide monotreatment group that stopped eating and drinking”.
On to `CC[C@H](C)[C@H](NC(=O)[C@H](CC(C)C)NC(=O)[C@H](Cc1c[nH]c2ccccc12)NC(=O)[C@H](CCC(N)=O)NC(=O)[C@@H](NC(=O)[C@H](Cc1ccccc1)NC(=O)[C@H](C)NC(=O)[C@H](CCCCNC(=O)COCCOCCNC(=O)COCCOCCNC(=O)CC[C@H](NC(=O)CCCCCCCCCCCCCCCCCCC(=O)O)C(=O)O)NC(=O)[C@H](CCC(N)=O)NC(=O)[C@H](C)NC(=O)[C@@H](NC(=O)[C@H](CCCCN)NC(=O)[C@H](CC(=O)O)NC(=O)[C@H](CC(C)C)NC(=O)C(C)(C)NC(=O)[C@@H](NC(=O)[C@H](CO)NC(=O)[C@H](Cc1ccc(O)cc1)NC(=O)[C@H](CC(=O)O)NC(=O)[C@H](CO)NC(=O)[C@@H](NC(=O)[C@H](Cc1ccccc1)NC(=O)[C@@H](NC(=O)CNC(=O)[C@H](CCC(=O)O)NC(=O)C(C)(C)NC(=O)[C@@H](N)Cc1ccc(O)cc1)[C@@H](C)O)[C@@H](C)O)[C@@H](C)CC)[C@@H](C)CC)C(C)C)C(=O)N[C@@H](C)C(=O)NCC(=O)NCC(=O)N1CCC[C@H]1C(=O)N[C@@H](CO)C(=O)N[C@@H](CO)C(=O)NCC(=O)N[C@@H](C)C(=O)N1CCC[C@H]1C(=O)N1CCC[C@H]1C(=O)N1CCC[C@H]1C(=O)N[C@@H](CO)C(N)=O` [Tirzepatide], for which, in data set [3], the total exposure AUC(0-inf) was 4.12 µM·h and the half-life was 83 h.

What is called AUC(0-inf) is the area under the concentration-time curve extrapolated to infinity. For orientation: half-life means how long it takes for the measured level to halve. The low end stands for rapid decline, the high end for slow decline.

Source of the values: paper PMC11382121 (Molecular Metabolism, 2024).
